The values that follow come from article PMC6064589 (Diabetes Therapy, 2018).

The nature of data set [1]: Pharmacokinetics of semaglutide at steady state of each dose level. The class given is in vivo, human. The settings on record: doses 0.25-1.5 mg at steady state.
The subject of data set [2] is healthy subjects. Briefly: Safety and tolerability. Type of data set: in vivo, human. A digest of the protocol: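 Healthy subjects received s.c. test peptide or placebo once weekly for 16 weeks, escalating 0.25→0.5→1.0→1.5 mg every 4 weeks, with 5–7-week follow-up. Some injections were given on-site, the rest self-administered. Recorded: adverse events, hypoglycaemic events, anti-drug antibodies at follow-up, haematology, biochemistry, urinalysis, calcitonin, vital signs, ECG, physical examination, body weight and fasting plasma glucose changes from baseline.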

The conditions of data set [3]: phase 3 trials; cited from earlier work.
The subject of data set [4] is dipeptidyl peptidase-4 (DPP-4). The settings on record: due to substitution at position 8; cited from earlier work.
In data set [5] the test system is healthy subjects. Type of data set: in vivo, human. A digest of the protocol:
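Healthy subjects randomised to once-weekly s.c. test peptide or placebo, escalated every 4 weeks (0.25, 0.5, 1.0, 1.5 mg) over 16 weeks. Supine continuous 12-lead Holter (Mason-Likar) ECGs at steady state of each level: pre-dose and 12, 18, 24, 25, 26, 27, 30, 36, 42, 48 h. QT/RR measured semi-automatically, lead II. QTcI=QT/RR^β (subject-specific β); QTcL, QTcF, QTcB. Placebo-subtracted baseline-adjusted means, two-sided 90% CIs.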

Data set [6] relates to healthy subjects. The data set is described as follows: Other ECG assessments. Type of data set: in vivo, human. A digest of the protocol:
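ECGs come from the same Holter recordings: 11 time points, pre-dose to 48 h after last dose at 0.5, 1.0 and 1.5 mg. HR, PR and QRS use the same model. Outlier cut-offs: HR <50 or >100 bpm; PR >220 ms and/or >25% change from baseline; QRS >110 ms and/or >25% change. A cardiologist read one random ECG per time point for T/U wave abnormalities.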

The test system of data set [7] is healthy subjects. Type of data set: in vivo, human. The settings on record: single oral 400 mg dose, N = 76. An outline of the steps: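 Placebo-arm subjects received single oral 400 mg positive control or matching placebo in nested crossover, before (baseline) and after (week 15) placebo treatment. […] Supine Holter ECGs pre-dose and 1, 2, 3, 6, 12, 18, 24 h. QTcI analysed by ANOVA (treatment, period, subject fixed; pre-dose QTcI covariate). 3 and 6 h confirmatory with 95% CI; other times with 90% CI.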

For data set [8], the system named is healthy subjects. The settings on record: cited from earlier work.
[9] abbreviates: s.c. once weekly, escalated 0.25 to 1.5 mg over 16 weeks, N = 83.
The mark [10] stands for this setting: 1.5 mg at steady state, 0-48 h after dosing.

Read-outs that look alike come from different tables or passages of the source. Bounds are passed on as bounds.

For `CC[C@H](C)[C@H](NC(=O)[C@H](Cc1ccccc1)NC(=O)[C@H](CCC(=O)O)NC(=O)[C@H](CCCCNC(=O)COCCOCCNC(=O)COCCOCCNC(=O)CC[C@H](NC(=O)CCCCCCCCCCCCCCCCC(=O)O)C(=O)O)NC(=O)[C@H](C)NC(=O)[C@H](C)NC(=O)[C@H](CCC(N)=O)NC(=O)CNC(=O)[C@H](CCC(=O)O)NC(=O)[C@H](CC(C)C)NC(=O)[C@H](Cc1ccc(O)cc1)NC(=O)[C@H](CO)NC(=O)[C@H](CO)NC(=O)[C@@H](NC(=O)[C@H](CC(=O)O)NC(=O)[C@H](CO)NC(=O)[C@@H](NC(=O)[C@H](Cc1ccccc1)NC(=O)[C@@H](NC(=O)CNC(=O)[C@H](CCC(=O)O)NC(=O)C(C)(C)NC(=O)[C@@H](N)Cc1cnc[nH]1)[C@@H](C)O)[C@@H](C)O)C(C)C)C(=O)N[C@@H](C)C(=O)N[C@@H](Cc1c[nH]c2ccccc12)C(=O)N[C@@H](CC(C)C)C(=O)N[C@H](C(=O)N[C@@H](CCCNC(=N)N)C(=O)NCC(=O)N[C@@H](CCCNC(=N)N)C(=O)NCC(=O)O)C(C)C` [semaglutide], in data set [1], the “Increase in AUC0−48h and Cmax with increasing dose” value is given as “consistent with dose proportionality”. Moreover, in the data set with healthy subjects [2] (16-week treatment, mean ± SD), the “Diastolic BP change from baseline to last dose” value turned out to be 5 ± 8 mmHg and the “HR change from baseline to last dose (vital signs)” value is listed as 10 ± 9 bpm. The “Development of anti-semaglutide antibodies” value in the data set on healthy subjects [2] (at follow-up) is given as “no subjects developed anti-semaglutide antibodies”. The Severe hypoglycemic episodes entry with healthy subjects [2] (in vivo) is on record as “No severe hypoglycemic episodes were reported”. Also, in the data set on healthy subjects [2] (setting [9]), the “Events leading to withdrawal, percentage of subjects” value was found to be 2.4%; the “Gastrointestinal disorders (predominantly nausea, vomiting and diarrhea), subjects” value stood at 56.6%; the “Metabolism and nutrition disorders (predominantly decreased appetite), subjects” value was found to be 51.8%. Besides, in data set [3], the “Mean increases in HR with semaglutide versus placebo” value is given as “up to 3 bpm”. Besides, the “Susceptibility to degradation by dipeptidyl peptidase-4 (DPP-4)” value in data set [4] is given as “less susceptible to degradation”. Also, the “Upper limits of all 11 two-sided 90% CIs for the mean ΔΔQTcI” value with healthy subjects [5] (0.5 mg at steady state, 0-48 h after dosing) was less than 10 ms. The “Upper limits of all 11 two-sided 90% CIs for the mean ΔΔQTcI” value in the data set on healthy subjects [5] (1.0 mg at steady state, 0-48 h after dosing) is reported as less than 10 ms. In addition, in the data set on healthy subjects [5] (setting [10]), the “Maximum upper limit of the two-sided 90% CI for the time-matched ΔΔQTcI” value worked out at 0.3 ms and the “Upper limits of the 11 two-sided 90% CIs of ΔΔQTcI” value was less than 10 ms. The “Prolongation of the uncorrected QT interval, QTcL or QTcF” value with healthy subjects [5] (doses of 0.5, 1.0 and 1.5 mg at steady state) is “No prolongation was observed”. For the same compound, the “QTcB, upper limits of the 90% CIs” value in the data set with healthy subjects [5] (for at least one time point at all dose levels) is greater than 10 ms. Besides, the “Increased PR interval of > 25% above baseline” value in the data set on healthy subjects [6] (0.5 mg group) is recorded as “none”. Also, in the data set on healthy subjects [6] (1.0 and 1.5 mg treatment groups), the “Increased PR interval of > 25% above baseline” value is given as “five”. Also, in the data set on healthy subjects [6] (all ECGs evaluated by the cardiologist), the “Second-degree or higher-grade atrioventricular block” value is recorded as “no observations of a second-degree atrioventricular block or higher-grade atrioventricular blocks”. The “Changes in QRS complex duration of > 25% above baseline” value with healthy subjects [6] (any of the treatment arms) is “No changes”. Also, the “Subjects with T wave abnormalities” value in the data set with healthy subjects [6] (doses 0.5 or 1.0 mg, female subjects, all of no clinical relevance) is reported as “three”. Further, the U wave abnormalities result with healthy subjects [6] (either group) is on record as “no U wave abnormalities were observed”.
On to `COc1c(N2C[C@@H]3CCCN[C@@H]3C2)c(F)cc2c(=O)c(C(=O)O)cn(C3CC3)c12` [moxifloxacin], for which the “Estimated treatment difference moxifloxacin vs. placebo, QTcI” value in the data set with healthy subjects [7] (1 h after dosing) is on record as 10.0 ms; in the data set on healthy subjects [7] (2 h after dosing), 12.3 ms; in the data set on healthy subjects [7] (3 h after dosing (confirmatory endpoint)), 12.3 ms; with healthy subjects [7] (6 h after dosing (confirmatory endpoint)), 8.9 ms.
For the compound albiglutide, the PR interval prolongation result in the data set on healthy subjects [8] is “A PR interval prolongation has also been observed”. In addition, the “Prolongation of the QTcI interval or QTc by other correction methods” value in the data set on healthy subjects [8] (healthy subjects) was “neither albiglutide administered once weekly nor liraglutide administered once daily have been observed to prolong the QTcI interval”.
For the compound exenatide, the “Correlation between exposure and QTc interval” value in the data set on healthy subjects [8] (single dose) is listed as “positive correlation”. In addition, the “Prolongation of QTcP or QTcI” value in the data set on healthy subjects [8] (supratherapeutic concentrations, intravenous, healthy subjects) is listed as “no prolongation”.
As for dulaglutide, the QTc prolongation entry with healthy subjects [8] (administered once weekly) is reported as “not associated with QTc prolongation”. In addition, the PR interval prolongation entry in the data set on healthy subjects [8] was “A PR interval prolongation has also been observed”.
With liraglutide, in the data set with healthy subjects [8], the PR interval prolongation result is “A PR interval prolongation has also been observed”. Moreover, in the data set with healthy subjects [8] (healthy subjects), the “Prolongation of the QTcI interval or QTc by other correction methods” value is “neither albiglutide administered once weekly nor liraglutide administered once daily have been observed to prolong the QTcI interval”.
